Assay outcomes (PubChem BioAssay)
Tn6 DDE FP: inhibitors of Tn6 peptide binding to human fibrin DD(E); P02675; Fibrin DD(E) TRITC-Tn6 fluorescence polarization displacement; inhibition, % at 8.3 µM; actives 0.21% (n = 370,000); AID 720509;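 active means inhibition above a per-campaign cutoff: mean of compounds within control limits plus 3 SD, cut at about 15% in these data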;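 further: 0% = median of all compound wells on the plate and 100% = blocking peptide control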
Target sequence (P02675 whole entry, looked up): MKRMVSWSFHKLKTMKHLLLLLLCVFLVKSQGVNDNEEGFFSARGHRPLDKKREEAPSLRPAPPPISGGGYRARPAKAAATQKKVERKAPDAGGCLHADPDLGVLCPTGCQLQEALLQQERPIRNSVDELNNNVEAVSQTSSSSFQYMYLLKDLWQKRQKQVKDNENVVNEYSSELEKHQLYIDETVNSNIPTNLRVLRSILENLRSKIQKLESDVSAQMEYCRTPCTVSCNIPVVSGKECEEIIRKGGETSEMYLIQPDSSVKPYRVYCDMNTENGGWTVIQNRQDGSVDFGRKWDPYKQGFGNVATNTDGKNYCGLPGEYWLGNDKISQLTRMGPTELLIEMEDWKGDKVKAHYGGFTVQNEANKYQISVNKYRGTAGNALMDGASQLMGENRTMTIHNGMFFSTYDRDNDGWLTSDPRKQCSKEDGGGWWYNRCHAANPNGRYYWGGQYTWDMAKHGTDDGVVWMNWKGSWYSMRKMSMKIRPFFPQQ
Rtt109 HAT inh: C. albicans Rtt109 histone acetyltransferase inhibition | Q5AAJ8 | purified Rtt109/Vps75, ThioGlo CoA-SH fluorescence, 4 h | inhibition, % at 34.9 µM | actives 0.16% (n = 330,000) | AID 540336;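 active means inhibition of at least 50% in every replicate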
LANA DNA inh: KSHV C-LANA DNA binding inhibition; MBP-C-LANA/FAM-LBS DNA binding, fluorescence polarization; inhibition, % at 9 µM; actives 0.078% (n = 340,000);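 active means highest replicate inhibition at or above 60% at 9 µM, even if other replicates fall short; inactive means all replicates below 60% inhibition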;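 further: 0% = neutral control wells and 100% = 4 µM acridine orange control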
Keap1-Nrf2 PPI: Keap1-Nrf2 (human) interaction inhibition | actives 0.15% (n = 340,000) | Keap1 Kelch-Nrf2 peptide fluorescence polarization, 1536-well | Q14145 | AID 504523 | inhibition, % at 9.4 µM; in the data active means inhibition above about 12%;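 further: human Keap1 Kelch domain with fluorescein labeled Nrf2 9mer peptide probe; 0% = neutral control wells and 100% = peptide positive control; higher means more block of Keap1 binding to Nrf2 peptide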
DDE Tn7 FP inh: DD(E)-Tn7 binding inhibition, primary FP screen; P02675; FP displacement of FITC-Tn7 peptide from fibrin DD(E); 0% = median of compound wells per plate; inhibition, % at 8.3 µM; actives 0.13% (n = 370,000);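 active means inhibition above the mean of compounds falling within the control limits plus 3 SD of them, cut at about 14% in these data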;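 further: 0% = plate median of compound wells and 100% = 10 µM Aha-Tn7 peptide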
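Assay system: human fibrin DD(E) protein / Input: 2 µM fibrin DD(E) / Benchmarks: high control of 10 µM Aha-Tn7 peptide / Measured by: fluorescence polarization of the labelled Tn7 tracer / Medium: Tris buffer with calcium and detergent, pH 7.8 / Timing: 10 min compound pre-incubation, 3 h probe incubation at room temperature / Repeats: one replicate per compound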
Tn6 DDE ctr: DD(E)-Tn6 binding inhibition, counter-screen; inhibition, % at 8.3 µM; actives 2% (n = 680); shares compounds with Tn6 DDE FP; Fibrin DD(E), TRITC-Tn6 fluorescence polarization displacement; 0% = median of compound wells, not DMSO;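 active means inhibition above the mean of test compounds lying between the control limits plus 3 SD of those, cut at about 14% in these data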;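 further: 0% = median of compound wells and 100% = wells with Aha-Tn7 blocking peptide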
DDE Tn6 confirm: confirmation of inhibitors of Tn6 binding to human fibrin DD(E); inhibition, % at 8.3 µM; FP displacement of TRITC-Tn6 peptide from DD(E); 0% = per-plate median of test wells; shares compounds with Tn6 DDE FP; actives 10% (n = 680); AID 720631;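 active means inhibition above the mean of compounds lying within the control limits plus 3 SD, cut at about 16% in these data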;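 further: 100% = high control wells holding a competing inhibitor peptide at 10 µM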
Starred values were filed as active, the others as inactive. Shown are actives, neighbours in structure and some others; about 0.6% of the full set was active somewhere.

Results for CCOC(=O)[C@]12CCCCC/C=C\1N(CCc1ccc(Cl)cc1)C(=O)[C@H]2CC(=O)N1CCCCC1 ?
Tn6 DDE FP: 1; DDE Tn7 FP inh: -2

How did NC(N)=NS(=O)(=O)c1ccc(NC(=S)NC(=O)/C=C/c2cccs2)cc1 do in these assays?
Tn6 DDE FP: 51*; Rtt109 HAT inh: -6; LANA DNA inh: -2; Keap1-Nrf2 PPI: 1; DDE Tn7 FP inh: 7; Tn6 DDE ctr: -8; DDE Tn6 confirm: -8

Results for COC(=O)[C@]12C[C@H](CC(=O)N3CCSCC3)C(=O)N(Cc3ccco3)C1=C[C@H](COCc1ccccc1)O[C@@H]2C ?
Tn6 DDE FP: 0; DDE Tn7 FP inh: -4

How did Cc1nn(-c2ccccc2)c2sc(C(=O)NCc3ccc(F)cc3)cc12 do in these assays?
Tn6 DDE FP: 32*; DDE Tn7 FP inh: 4; Tn6 DDE ctr: 0; DDE Tn6 confirm: -14

How did CN(CCOC(=O)CSc1ccccc1)C1CN(Cc2cn(Cc3ccccc3F)nn2)S(=O)(=O)C1 (stereo unspecified) do in these assays?
Tn6 DDE FP: -2; DDE Tn7 FP inh: -6

What do the screens show for `COc1cc(CCC(=O)OCC(=O)Nc2c(C)cccc2C(C)C)cc(OC)c1OC`?
Tn6 DDE FP: 16*; Rtt109 HAT inh: 4; LANA DNA inh: -2; Keap1-Nrf2 PPI: 1; DDE Tn7 FP inh: 6; Tn6 DDE ctr: 9; DDE Tn6 confirm: 3

How did C=C(C)C(=O)N1CC2(CC(c3cccc(NC(=O)CC(c4ccccc4)c4ccccc4)c3)=NO2)C[C@H]1C(N)=O (stereo partly specified) do in these assays?
Tn6 DDE FP: 15*; Rtt109 HAT inh: 1; LANA DNA inh: 1; Keap1-Nrf2 PPI: -2; DDE Tn7 FP inh: 4; Tn6 DDE ctr: 2; DDE Tn6 confirm: 2

Results for CC(C)(C)c1ccc(C(=O)Nc2cc(Cl)c(Cl)cc2C(=O)O)cc1 ?
Tn6 DDE FP: -8; DDE Tn7 FP inh: -5

How did Cc1cccc(C)c1-n1nnnc1C1(C)CN(S(C)(=O)=O)CC(=O)N1Cc1ccc(F)cc1 (stereo unspecified) do in these assays?
Tn6 DDE FP: 16*; DDE Tn7 FP inh: -5; Tn6 DDE ctr: -2; DDE Tn6 confirm: -5

What do the screens show for `Cc1ccc(-n2c(COc3ccccc3)nnc2SCC(=O)Nc2ccc3c(c2)OCO3)cc1`?
Tn6 DDE FP: -2; DDE Tn7 FP inh: -5

What do the screens show for `CCOC(=O)CCCNC(=O)OC1CCC12CCC(c1ccccc1)CC2` (stereo unspecified)?
Tn6 DDE FP: 4; DDE Tn7 FP inh: 0

How did COc1ccc(C2(C)NC(=O)N(CC(=O)NC(C)c3ccc(CC(C)C)cc3)C2=O)cc1 (stereo unspecified) do in these assays?
Tn6 DDE FP: 19*; Rtt109 HAT inh: 1; LANA DNA inh: -1; Keap1-Nrf2 PPI: -4; DDE Tn7 FP inh: 2; Tn6 DDE ctr: 9; DDE Tn6 confirm: 0

Results for O=C(O)c1ccc(S(=O)(=O)c2ccc3c(c2)C(=O)N(c2ccc(O)cc2)C3=O)cc1 ?
Tn6 DDE FP: 48*; Rtt109 HAT inh: -2; LANA DNA inh: 0; Keap1-Nrf2 PPI: 1; DDE Tn7 FP inh: 0; Tn6 DDE ctr: 2; DDE Tn6 confirm: 1

Results for COc1ccc(Cl)c(Cn2c(NCCCO)nc3c2c(=O)n(C)c(=O)n3C)c1 ?
Tn6 DDE FP: 17*; Rtt109 HAT inh: 6; LANA DNA inh: 2; Keap1-Nrf2 PPI: -3; DDE Tn7 FP inh: 2; Tn6 DDE ctr: -4; DDE Tn6 confirm: -4

What do the screens show for `O=C(CCN1C(=O)/C(=C/c2ccc(F)cc2)SC1=S)NC1C=CS(=O)(=O)C1` (stereo unspecified)?
Tn6 DDE FP: 6; Rtt109 HAT inh: -21; LANA DNA inh: 0; Keap1-Nrf2 PPI: -5; DDE Tn7 FP inh: 5

How did Cc1cc2ccccc2n1CCNC(=O)c1ccc(S(=O)(=O)N2CCCCC2)cc1 do in these assays?
Tn6 DDE FP: 62*; Rtt109 HAT inh: 3; LANA DNA inh: -3; Keap1-Nrf2 PPI: -6; DDE Tn7 FP inh: 0; Tn6 DDE ctr: -4; DDE Tn6 confirm: 31*

How did Cn1cc(-c2cccc3[nH]cc(-c4ccccc4)c23)c2ccccc21 do in these assays?
Tn6 DDE FP: -2; DDE Tn7 FP inh: -1

How did C[C@H]1COc2cc(N3CCSCC3)ccc2S(=O)(=O)N1C do in these assays?
Tn6 DDE FP: 0; DDE Tn7 FP inh: -1

How did CC(=O)Nc1ccccc1-c1ccc(C)o1 do in these assays?
Tn6 DDE FP: 6; Rtt109 HAT inh: 2; LANA DNA inh: 0; Keap1-Nrf2 PPI: -2; DDE Tn7 FP inh: -3

What do the screens show for `CC(=O)N1CCSc2ccc(S(=O)(=O)NCCc3cccc(C)c3)cc21`?
Tn6 DDE FP: 16*; Rtt109 HAT inh: -1; LANA DNA inh: -1; Keap1-Nrf2 PPI: -3; DDE Tn7 FP inh: 0; Tn6 DDE ctr: -1; DDE Tn6 confirm: -2

Results for Cc1ccccc1C(=O)Nc1ccc(-c2nc3ccc(C(=O)c4ccccc4)cc3[nH]2)cc1 ?
Tn6 DDE FP: 38*; Rtt109 HAT inh: -8; LANA DNA inh: 2; Keap1-Nrf2 PPI: -5; DDE Tn7 FP inh: -2; Tn6 DDE ctr: 14*; DDE Tn6 confirm: 22*

How did Cc1cccc(NC(=O)C2CCN(S(=O)(=O)c3ccc4ccccc4c3)CC2)n1 do in these assays?
Tn6 DDE FP: -9; Rtt109 HAT inh: 0; LANA DNA inh: -1; Keap1-Nrf2 PPI: 4; DDE Tn7 FP inh: 13

Results for O=C1OCc2cc(NC(=O)C3CCCCC3)ccc21 ?
Tn6 DDE FP: -7; Rtt109 HAT inh: 17; LANA DNA inh: -1; Keap1-Nrf2 PPI: -7; DDE Tn7 FP inh: 0

Results for O=C(Nc1cccnc1)C1CCCN(c2ncnc3c2nc2n3CCCCC2)C1 (stereo unspecified) ?
Tn6 DDE FP: -8; Rtt109 HAT inh: -2; LANA DNA inh: -1; Keap1-Nrf2 PPI: -3; DDE Tn7 FP inh: 2

What do the screens show for `O=C(NCc1cccs1)c1cc(-c2ccccc2)on1`?
Tn6 DDE FP: 3; Rtt109 HAT inh: 17; LANA DNA inh: -1; Keap1-Nrf2 PPI: -2; DDE Tn7 FP inh: -3

How did CN(C)C(=O)c1cccc(-c2cnc3c(NC=O)cc(-c4ccccc4N(C)C)cn23)c1 do in these assays?
Tn6 DDE FP: 31*; DDE Tn7 FP inh: -8; Tn6 DDE ctr: 3; DDE Tn6 confirm: -5

Results for CS(=O)(=O)c1cccc(-c2csc(N3CCC(C(N)=O)CC3)n2)c1 ?
Tn6 DDE FP: 16*; Rtt109 HAT inh: 1; LANA DNA inh: -1; Keap1-Nrf2 PPI: -2; DDE Tn7 FP inh: -3; Tn6 DDE ctr: 6; DDE Tn6 confirm: -2
